# Measured values published in ChEMBL document CHEMBL3769331, “Discovery of a new selective inhibitor of A Disintegrin And Metalloprotease 10 (ADAM-10) able to reduce the shedding of NKG2D ligands in Hodgkin's lymphoma cell models” (Eur J Med Chem, 2016).
# Molecular target: Matrix metalloproteinase-14 (Homo sapiens, UniProt P50281)
# Test: Inhibition of recombinant human MMP-14 using Mca-Lys-Pro-Leu-Gly-Leu-Dap(Dnp)-Ala-Arg-NH2 as substrate after 3 hrs by fluorometric assay
# In short: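 MMP-14 catalytic domain, final 1.0 nM, preincubated with inhibitor for 3 h at 25 °C in Tris 50 mM pH 7.5, NaCl 150 mM, CaCl2 10 mM, Brij-35 0.05%, DMSO 1%. Substrate final 2 µM. Fluorescence (ex 325/em 400 nm) read every 15 s for 20 min. Duplicates; IC50 from the vi/vo equation.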
row,IC50,Structure (SMILES)
1,0.088 µM,CNC(=O)[C@@H](NC(=O)[C@H](CCCc1ccccc1)[C@H](C)N(O)C=O)C(C)(C)C

# Molecular target: T1, Disintegrin and metalloproteinase domain-containing protein 10 (Homo sapiens, UniProt O14672)
# T1 sequence (O14672 whole entry): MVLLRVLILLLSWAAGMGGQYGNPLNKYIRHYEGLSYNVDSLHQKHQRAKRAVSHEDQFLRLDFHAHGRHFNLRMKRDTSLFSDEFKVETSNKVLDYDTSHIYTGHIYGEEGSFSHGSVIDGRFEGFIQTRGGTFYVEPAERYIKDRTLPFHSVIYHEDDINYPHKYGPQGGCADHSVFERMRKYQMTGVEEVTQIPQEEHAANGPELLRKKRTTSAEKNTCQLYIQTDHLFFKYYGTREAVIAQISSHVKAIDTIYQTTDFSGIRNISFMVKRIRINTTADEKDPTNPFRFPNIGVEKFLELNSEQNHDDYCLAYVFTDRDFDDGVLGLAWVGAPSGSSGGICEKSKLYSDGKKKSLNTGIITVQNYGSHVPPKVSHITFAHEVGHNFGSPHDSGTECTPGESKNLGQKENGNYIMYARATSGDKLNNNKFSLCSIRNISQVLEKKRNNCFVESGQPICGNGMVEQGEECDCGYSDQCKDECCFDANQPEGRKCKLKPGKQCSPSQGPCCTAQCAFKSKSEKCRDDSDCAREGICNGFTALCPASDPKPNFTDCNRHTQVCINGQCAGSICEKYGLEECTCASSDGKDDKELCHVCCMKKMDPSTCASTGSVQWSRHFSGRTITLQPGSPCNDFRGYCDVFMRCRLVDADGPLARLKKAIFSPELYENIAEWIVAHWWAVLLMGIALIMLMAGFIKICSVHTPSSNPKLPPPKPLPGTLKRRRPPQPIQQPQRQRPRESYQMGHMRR
# Test: Inhibition of recombinant human ADAM-10 using Mca-Lys-Pro-Leu-Gly-Leu-Dap(Dnp)-Ala-Arg-NH2 as substrate after 1 hr by fluorometric assay
# In short: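 Recombinant human ADAM-10, final 20 nM, preincubated with inhibitor for 1 h at 37 °C in Tris 25 mM pH 9, ZnCl2 25 µM, Brij-35 0.005%. Substrate final 10 µM. Fluorescence (ex 325/em 400 nm) read every 15 s for 20 min. Duplicates; IC50 from vi/vo = 1/(1+[I]/IC50).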
row,IC50,Structure (SMILES)
1,0.027 µM,CNC(=O)[C@@H](NC(=O)[C@H](CCCc1ccccc1)[C@H](C)N(O)C=O)C(C)(C)C

# Molecular target: T2, Disintegrin and metalloproteinase domain-containing protein 17 (Homo sapiens, UniProt P78536)
# Test: Inhibition of recombinant human ADAM-17 using Mca-Lys-Pro-Leu-Gly-Leu-Dap(Dnp)-Ala-Arg-NH2 as substrate after 30 mins by fluorometric assay
# In short: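 Recombinant human ADAM-17, final 5 nM, preincubated with inhibitor for 30 min at 37 °C in Tris 25 mM pH 9, ZnCl2 25 µM, Brij-35 0.005%. Substrate final 2 µM. Fluorescence (ex 325/em 400 nm) read every 15 s for 20 min. Duplicates; IC50 from vi/vo = 1/(1+[I]/IC50).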
# T2 sequence (P78536 whole entry, the tested form may be a part): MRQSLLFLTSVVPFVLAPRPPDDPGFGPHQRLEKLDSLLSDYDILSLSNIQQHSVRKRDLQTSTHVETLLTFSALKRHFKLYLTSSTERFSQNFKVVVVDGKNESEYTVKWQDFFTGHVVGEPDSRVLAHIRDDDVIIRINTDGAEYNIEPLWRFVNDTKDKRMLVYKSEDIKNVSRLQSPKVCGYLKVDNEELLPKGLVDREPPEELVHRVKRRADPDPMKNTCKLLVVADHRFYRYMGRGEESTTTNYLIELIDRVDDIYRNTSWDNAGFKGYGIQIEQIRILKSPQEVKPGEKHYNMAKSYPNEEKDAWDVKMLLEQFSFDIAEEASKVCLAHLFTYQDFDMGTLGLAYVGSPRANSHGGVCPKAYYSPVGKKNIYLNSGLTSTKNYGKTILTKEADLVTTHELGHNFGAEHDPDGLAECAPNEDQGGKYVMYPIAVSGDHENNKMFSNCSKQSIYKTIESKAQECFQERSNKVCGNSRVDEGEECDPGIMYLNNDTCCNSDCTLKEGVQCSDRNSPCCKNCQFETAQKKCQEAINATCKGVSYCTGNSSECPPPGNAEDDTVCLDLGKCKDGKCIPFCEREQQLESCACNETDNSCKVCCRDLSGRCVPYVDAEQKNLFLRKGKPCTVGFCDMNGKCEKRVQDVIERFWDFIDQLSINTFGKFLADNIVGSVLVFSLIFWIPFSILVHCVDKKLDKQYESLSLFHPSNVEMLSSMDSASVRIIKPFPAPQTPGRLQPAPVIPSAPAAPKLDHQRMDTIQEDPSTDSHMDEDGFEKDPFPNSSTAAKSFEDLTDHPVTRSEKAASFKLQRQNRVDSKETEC
row,IC50,Structure (SMILES)
1,0.86 µM,CNC(=O)[C@@H](NC(=O)[C@H](CCCc1ccccc1)[C@H](C)N(O)C=O)C(C)(C)C

# Molecular target: Matrix metalloproteinase-9 (Homo sapiens, UniProt P14780)
# Test: Inhibition of recombinant human MMP-9 using Mca-Lys-Pro-Leu-Gly-Leu-Dap(Dnp)-Ala-Arg-NH2 as substrate after 3 hrs by fluorometric assay
# In short: (§1)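 Pro-MMPs were activated with APMA: MMP-1 2 mM for 2 h, MMP-2 2 mM for 1 h, MMP-9 1 mM for 1 h, all at 37 °C. Final enzyme: MMP-1 2.0 nM, MMP-2 0.56 nM, MMP-9 1.3 nM. Enzyme was preincubated with inhibitor for 3 h at 25 °C in Tris 50 mM pH 7.5, NaCl 150 mM, CaCl2 10 mM, Brij-35 0.05%, DMSO 1%. Substrate final 2 µM. Fluorescence (ex 325/em 400 nm) read every 15 s for 20 min. Duplicates; IC50 from vi/vo = 1/(1+[I]/IC50).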
# Matrix metalloproteinase-9, sequence (P14780 whole entry): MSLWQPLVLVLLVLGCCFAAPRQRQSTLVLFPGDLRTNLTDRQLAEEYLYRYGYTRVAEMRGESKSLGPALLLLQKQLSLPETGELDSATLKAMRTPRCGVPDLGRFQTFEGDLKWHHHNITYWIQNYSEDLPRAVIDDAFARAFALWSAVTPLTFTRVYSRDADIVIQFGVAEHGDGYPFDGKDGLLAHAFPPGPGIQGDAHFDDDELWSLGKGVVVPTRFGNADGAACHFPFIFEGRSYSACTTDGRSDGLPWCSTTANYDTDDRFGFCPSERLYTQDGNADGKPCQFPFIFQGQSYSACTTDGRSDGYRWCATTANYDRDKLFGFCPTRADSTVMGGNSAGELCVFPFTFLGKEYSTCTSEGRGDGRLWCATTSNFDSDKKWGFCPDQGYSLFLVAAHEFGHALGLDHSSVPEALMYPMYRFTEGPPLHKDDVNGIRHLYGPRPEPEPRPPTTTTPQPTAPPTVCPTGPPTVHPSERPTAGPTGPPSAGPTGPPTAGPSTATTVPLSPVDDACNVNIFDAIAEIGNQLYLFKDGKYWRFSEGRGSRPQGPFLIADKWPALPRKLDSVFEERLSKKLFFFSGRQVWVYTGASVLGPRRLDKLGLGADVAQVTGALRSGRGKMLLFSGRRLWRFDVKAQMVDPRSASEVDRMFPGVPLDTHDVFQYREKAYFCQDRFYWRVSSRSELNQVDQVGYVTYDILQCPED
row,IC50,Structure (SMILES)
1,0.0051 µM,CNC(=O)[C@@H](NC(=O)[C@H](CCCc1ccccc1)[C@H](C)N(O)C=O)C(C)(C)C

# Molecular target: 72 kDa type IV collagenase (Homo sapiens, UniProt P08253)
# Test: Inhibition of recombinant human MMP-2 using Mca-Lys-Pro-Leu-Gly-Leu-Dap(Dnp)-Ala-Arg-NH2 as substrate after 3 hrs by fluorometric assay
# In short: as §1
# 72 kDa type IV collagenase, sequence (P08253 whole entry): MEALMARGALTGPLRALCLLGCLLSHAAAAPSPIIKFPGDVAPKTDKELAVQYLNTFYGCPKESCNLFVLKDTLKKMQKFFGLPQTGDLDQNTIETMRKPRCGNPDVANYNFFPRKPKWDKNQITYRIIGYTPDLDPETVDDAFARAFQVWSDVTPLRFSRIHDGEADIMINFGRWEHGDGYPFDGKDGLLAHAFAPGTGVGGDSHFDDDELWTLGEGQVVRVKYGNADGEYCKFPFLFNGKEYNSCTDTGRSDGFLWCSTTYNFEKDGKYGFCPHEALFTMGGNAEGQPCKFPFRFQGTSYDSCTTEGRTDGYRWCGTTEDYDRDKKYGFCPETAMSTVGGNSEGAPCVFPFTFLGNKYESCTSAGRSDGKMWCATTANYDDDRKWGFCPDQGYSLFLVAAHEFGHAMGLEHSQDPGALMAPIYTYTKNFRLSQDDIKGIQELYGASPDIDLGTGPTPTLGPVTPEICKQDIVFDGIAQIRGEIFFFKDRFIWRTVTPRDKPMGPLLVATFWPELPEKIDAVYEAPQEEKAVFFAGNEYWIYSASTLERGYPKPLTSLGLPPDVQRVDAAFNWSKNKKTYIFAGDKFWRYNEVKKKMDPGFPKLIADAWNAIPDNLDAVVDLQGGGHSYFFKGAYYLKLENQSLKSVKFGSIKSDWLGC
row,IC50,Structure (SMILES)
1,0.0021 µM,CNC(=O)[C@@H](NC(=O)[C@H](CCCc1ccccc1)[C@H](C)N(O)C=O)C(C)(C)C

# Molecular target: T3, Interstitial collagenase (Homo sapiens, UniProt P03956)
# T3 sequence (P03956 whole entry): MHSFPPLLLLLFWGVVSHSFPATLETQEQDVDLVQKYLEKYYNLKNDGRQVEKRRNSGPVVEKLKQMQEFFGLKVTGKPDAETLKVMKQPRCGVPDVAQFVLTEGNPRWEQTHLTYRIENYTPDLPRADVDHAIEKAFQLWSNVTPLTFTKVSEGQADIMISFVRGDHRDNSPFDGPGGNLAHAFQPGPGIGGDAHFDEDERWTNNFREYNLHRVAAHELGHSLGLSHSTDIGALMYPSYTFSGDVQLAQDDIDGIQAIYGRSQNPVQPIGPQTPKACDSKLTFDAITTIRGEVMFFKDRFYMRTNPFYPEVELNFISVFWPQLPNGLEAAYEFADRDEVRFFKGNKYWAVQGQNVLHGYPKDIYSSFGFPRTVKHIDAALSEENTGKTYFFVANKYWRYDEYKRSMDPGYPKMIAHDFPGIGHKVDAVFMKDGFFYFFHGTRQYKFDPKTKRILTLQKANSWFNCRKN
# Test: Inhibition of human MMP-1 using Mca-Lys-Pro-Leu-Gly-Leu-Dap(Dnp)-Ala-Arg-NH2 as substrate after 3 hrs by fluorometric assay
# In short: as §1
row,IC50,Structure (SMILES)
1,0.125 µM,CNC(=O)[C@@H](NC(=O)[C@H](CCCc1ccccc1)[C@H](C)N(O)C=O)C(C)(C)C

# Molecular target: T1, Disintegrin and metalloproteinase domain-containing protein 10
# Test: Inhibition of ADAM-10 in human KM-H2 cells assessed as reduction in pervanadate-induced soluble ULBP3 shedding after 24 hrs by ELISA
# Format: cell-based
# In short: (§2)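 Supernatants collected before and after 24 h inhibitor exposure, 10 to 0.1 µM. 100 µM sodium orthovanadate was activated to pervanadate with 100 µM H2O2 and added for 40 min before harvest. Soluble ULBP3 or ALCAM measured by ELISA.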
row,IC50,Structure (SMILES)
1,10 µM,CNC(=O)[C@@H](NC(=O)[C@H](CCCc1ccccc1)[C@H](C)N(O)C=O)C(C)(C)C

# Molecular target: T1, Disintegrin and metalloproteinase domain-containing protein 10
# Test: Inhibition of ADAM-10 in human KM-H2 cells assessed as reduction in pervanadate-induced soluble MICB shedding after 24 hrs by ELISA
# Format: cell-based
# In short: (§3)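 Supernatants taken from HL cultures before and after 24 h inhibitor exposure, 10 to 0.1 µM. 100 µM sodium orthovanadate was activated to pervanadate with 100 µM H2O2 and added for 40 min before harvest. Soluble MIC-B measured by ELISA against a MIC-B/Fc chimera standard curve. The DMSO+pervanadate supernatant was set as 100% shedding. Triplicate wells, 3 independent experiments.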
row,IC50,Structure (SMILES)
1,12 µM,CNC(=O)[C@@H](NC(=O)[C@H](CCCc1ccccc1)[C@H](C)N(O)C=O)C(C)(C)C

# Molecular target: T2, Disintegrin and metalloproteinase domain-containing protein 17
# Test: Inhibition of ADAM-17 in human KM-H2 cells assessed as reduction in pervanadate-induced soluble ALCAM shedding after 24 hrs by ELISA
# Format: cell-based
# In short: as §2
row,IC50,Structure (SMILES)
1,10 µM,CNC(=O)[C@@H](NC(=O)[C@H](CCCc1ccccc1)[C@H](C)N(O)C=O)C(C)(C)C

# Molecular target: T1, Disintegrin and metalloproteinase domain-containing protein 10
# Test: Inhibition of ADAM-10 in human L428 cells assessed as reduction in pervanadate-induced soluble ULBP3 shedding after 24 hrs by ELISA
# Format: cell-based, L-428
# In short: as §2
row,IC50,Structure (SMILES)
1,15 µM,CNC(=O)[C@@H](NC(=O)[C@H](CCCc1ccccc1)[C@H](C)N(O)C=O)C(C)(C)C

# Molecular target: T1, Disintegrin and metalloproteinase domain-containing protein 10
# Test: Inhibition of ADAM-10 in human L428 cells assessed as reduction in pervanadate-induced soluble MICB shedding after 24 hrs by ELISA
# Format: cell-based, L-428
# In short: as §3
row,IC50,Structure (SMILES)
1,12 µM,CNC(=O)[C@@H](NC(=O)[C@H](CCCc1ccccc1)[C@H](C)N(O)C=O)C(C)(C)C

# Molecular target: T2, Disintegrin and metalloproteinase domain-containing protein 17
# Test: Inhibition of ADAM-17 in human L428 cells assessed as reduction in pervanadate-induced soluble ALCAM shedding after 24 hrs by ELISA
# Format: cell-based, L-428
# In short: as §2
row,IC50,Structure (SMILES)
1,10 µM,CNC(=O)[C@@H](NC(=O)[C@H](CCCc1ccccc1)[C@H](C)N(O)C=O)C(C)(C)C

# Molecular target: T1, Disintegrin and metalloproteinase domain-containing protein 10
# Test: Inhibition of ADAM-10 in human L540 cells assessed as reduction in pervanadate-induced soluble ULBP3 shedding after 24 hrs by ELISA
# Format: cell-based, L-540
# In short: as §2
row,IC50,Structure (SMILES)
1,10 µM,CNC(=O)[C@@H](NC(=O)[C@H](CCCc1ccccc1)[C@H](C)N(O)C=O)C(C)(C)C

# Molecular target: T1, Disintegrin and metalloproteinase domain-containing protein 10
# Test: Inhibition of ADAM-10 in human L540 cells assessed as reduction in pervanadate-induced soluble MICB shedding after 24 hrs by ELISA
# Format: cell-based, L-540
# In short: as §3
row,IC50,Structure (SMILES)
1,12 µM,CNC(=O)[C@@H](NC(=O)[C@H](CCCc1ccccc1)[C@H](C)N(O)C=O)C(C)(C)C
